Laboratory results from ChEMBL document CHEMBL1146459, “Production of biologically active taxoids by a callus culture of Taxus cuspidata” (2004).

Tests used:
Assay type in all cases: functional, A2780 ADR
[1] = Reversal of multidrug resistance in human 2780AD cells assessed as [3H]vincristine accumulation at 0.1 ug/mL after 2 hrs relative to control
Method in brief: (§1)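 Multidrug-resistant human ovarian cancer 2780AD cells were exposed to taxoids at 0.1, 1 or 10 µg/mL. Radiolabelled vincristine accumulated in the cells was measured as dpm/well, using means of triplicate determinations. Results are expressed as % of vincristine accumulated relative to the control experiment. They were also scored on a seven-level index according to the range of relative accumulation.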

[2] = Reversal of multidrug resistance in human 2780AD cells assessed as [3H]vincristine accumulation at 10 ug/mL after 2 hrs relative to control; method in brief: as §1
[3] = Reversal of multidrug resistance in human 2780AD cells assessed as [3H]vincristine accumulation at 1 ug/mL after 2 hrs relative to control; method in brief: as §1
[4] = Reversal of multidrug resistance in human 2780AD cells assessed as [3H]vincristine accumulation at 10 ug/mL after 2 hrs relative to verapamil
[5] = Reversal of multidrug resistance in human 2780AD cells assessed as [3H]vincristine accumulation at 1 ug/mL after 2 hrs relative to verapamil
[6] = Reversal of multidrug resistance in human 2780AD cells assessed as [3H]vincristine accumulation at 0.1 ug/mL after 2 hrs relative to verapamil

SMILES: C=C1[C@@H](OC(C)=O)CC[C@@]2(C)C[C@H](OC(C)=O)C3=C(C)C[C@H](OC(=O)C(C)C(C)O)[C@@H]([C@@H](OC(C)=O)[C@H]12)C3(C)C (some centres not stated) [YUNNANXANE]
- Activity [1]: 112%
- Activity [2]: 234%
- Activity [3]: 150%
- Activity [4]: 75%
- Activity [5]: 94%
- Activity [6]: 97%

SMILES: COc1ccc(CCN(C)CCCC(C#N)(c2ccc(OC)c(OC)c2)C(C)C)cc1OC (configuration not stated) [VERAPAMIL]
- Activity [1]: 117%
- Activity [2]: 531%
- Activity [3]: 207%

SMILES: C=C1[C@@H](OC(C)=O)CC[C@@]2(C)C[C@H](OC(C)=O)C3=C(C)C[C@H](OC(=O)CC)[C@@H]([C@@H](OC(C)=O)[C@H]12)C3(C)C
- Activity [1]: 119%
- Activity [2]: 770%
- Activity [3]: 295%
- Activity [4]: 145%
- Activity [5]: 134%
- Activity [6]: 102%

SMILES: C=C1[C@@H](OC(C)=O)CC[C@@]2(C)C[C@H](OC(C)=O)C3=C(C)C[C@H](OC(C)=O)[C@@H]([C@@H](OC(C)=O)[C@H]12)C3(C)C [TAXUYUNNANINE C]
- Activity [1]: 105%
- Activity [2]: 244%
- Activity [3]: 155%
- Activity [4]: 78%
- Activity [5]: 97%
- Activity [6]: 91%

SMILES: C=C1[C@@H](OC(C)=O)CC[C@@]2(C)C[C@H](OC(C)=O)C3=C(C)C[C@H](OC(=O)C(C)C)[C@@H]([C@@H](OC(C)=O)[C@H]12)C3(C)C
- Activity [1]: 96%
- Activity [2]: 522%
- Activity [3]: 195%
- Activity [4]: 98%
- Activity [5]: 95%
- Activity [6]: 82%
